Assays:
Canis familiaris [1] = assay: Cardiotoxicity in spontaneously respiring dog assessed as degree of increase in heart rate at 10 to 20 mg/kg, iv relative to control; format: toxicity, organism-based, Canis lupus familiaris; set-up: dose 10-20 mg/kg, route intravenous; conditions: in vivo
Outline: (§1)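 Anesthetized, spontaneously respiring dogs. Heart rate monitored by lead II EKG; blood pressure from right femoral artery by pressure transducer. Rise in heart rate (beats/min) scored ±=5-15, +=20-40, ++=40-60, +++=>60, n>4/dose; duration of the rise in h. Drug stocks freshly made in distilled water, diluted in physiological saline, kept on ice.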

Canis familiaris [2] = assay: Bronchodilator activity in dog assessed as time of inhibition of carbachol or histamine-induced bronchoconstriction at 10 to 20 mg/kg, iv relative to control; format: functional, Canis lupus familiaris; conditions: dose mg/kg 10-20
Outline: (§2)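 Dog with airway cannulated through a nonbreathing valve. Bronchoconstriction induced by iv carbachol (2–4 µg/kg) or histamine diphosphate (20–50 µg/kg); airway pressure recorded by pressure transducer. Each compound tested against both agonists in different animals, and results were combined and averaged. Bronchodilation = % inhibition of control constriction; degree scored as +, ++, +++ (20-45, 45-70, >70%) from higher dose, ≥3 dogs/dose; duration in h.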

Canis familiaris [3] = assay: Cardiotoxicity in spontaneously respiring dog assessed as time of increase in heart rate at 10 to 20 mg/kg, iv relative to control; format: toxicity, organism-based, Canis lupus familiaris; set-up: dose 10-20 mg/kg, route intravenous; conditions: in vivo; outline: as §1
Canis familiaris [4] = assay: Bronchodilator activity in dog assessed as degree of inhibition of carbachol or histamine-induced bronchoconstriction at 10 to 20 mg/kg, iv relative to control; format: functional, Canis lupus familiaris; conditions: dose mg/kg 10-20; outline: as §2
Canis familiaris [5] = assay: Cardiotoxicity in spontaneously respiring dog assessed as degree of increase in heart rate at 5 to 20 mg/kg, iv relative to control; format: toxicity, organism-based, Canis lupus familiaris; set-up: dose 5-20 mg/kg, route intravenous; conditions: in vivo; outline: as §1
Canis familiaris [6] = assay: Bronchodilator activity in dog assessed as time of inhibition of carbachol or histamine-induced bronchoconstriction at 5 to 20 mg/kg, iv relative to control; format: functional, Canis lupus familiaris; conditions: dose mg/kg 5-20; outline: as §2
Canis familiaris [7] = assay: Cardiotoxicity in spontaneously respiring dog assessed as time of increase in heart rate at 5 to 20 mg/kg, iv relative to control; format: toxicity, organism-based, Canis lupus familiaris; set-up: dose 5-20 mg/kg, route intravenous; conditions: in vivo; outline: as §1
Canis familiaris [8] = assay: Bronchodilator activity in dog assessed as degree of inhibition of carbachol or histamine-induced bronchoconstriction at 5 to 20 mg/kg, iv relative to control; format: functional, Canis lupus familiaris; conditions: dose mg/kg 5-20; outline: as §2
Canis familiaris [9] = assay: Bronchodilator activity in dog assessed as degree of inhibition of carbachol or histamine-induced bronchoconstriction at 5 mg/kg, iv relative to control; format: functional; conditions: Canis lupus familiaris
Outline: (§3)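 Anesthetized dogs, trachea cannulated with a nonbreathing valve. Bronchoconstriction induced by iv carbachol (2–4 μg/kg) or histamine diphosphate (20–50 μg/kg) in separate animals, and airway pressure recorded by transducer. Drug stocks were made fresh in distilled water, diluted in saline and kept on ice. Read-out was percent inhibition of control constriction, averaged over at least three dogs per dose at the higher dose. Carbachol and histamine data were combined.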

Canis familiaris [10] = assay: Bronchodilator activity in dog assessed as time of inhibition of carbachol or histamine-induced bronchoconstriction at 5 mg/kg, iv relative to control; format: functional, Canis lupus familiaris
Outline: (§4)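 Anesthetized dogs with an airway cannula and a nonbreathing valve. Bronchoconstriction was induced by iv carbachol (2–4 μg/kg) or histamine diphosphate (20–50 μg/kg) and read as change in airway pressure by transducer. Each compound was tested against both agonists in different dogs, and the results were combined and averaged. Effect is % inhibition of control constriction, with at least three dogs per dose. Drugs were dissolved fresh in distilled water, diluted in saline and kept on ice.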

Canis familiaris [11] = assay: Cardiotoxicity in spontaneously respiring dog assessed as degree of increase in heart rate at 5 to 10 mg/kg, iv relative to control; format: toxicity, organism-based, Canis lupus familiaris; set-up: dose 5-10 mg/kg, route intravenous; conditions: in vivo
Outline: (§5)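 Anesthetized, spontaneously respiring dogs. Heart rate was taken from a lead II EKG, and blood pressure from the right femoral artery by transducer. The increase in heart rate (beats/min) was scored on a graded scale with more than 4 dogs per dose, and its duration was recorded. Drugs were dissolved fresh in distilled water, diluted in physiological saline and kept on ice.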

Canis familiaris [12] = assay: Bronchodilator activity in dog assessed as degree of inhibition of carbachol or histamine-induced bronchoconstriction at 440 to 880 mg/kg, it relative to control; format: functional, Canis lupus familiaris; conditions: dose mg/kg 440-880; route endotracheal; outline: as §3
Canis familiaris [13] = assay: Bronchodilator activity in dog assessed as time of inhibition of carbachol or histamine-induced bronchoconstriction at 440 to 880 mg/kg, it relative to control; format: functional, Canis lupus familiaris; conditions: dose mg/kg 440-880; route endotracheal; outline: as §4
Canis familiaris [14] = assay: Bronchodilator activity in dog assessed as time of inhibition of carbachol or histamine-induced bronchoconstriction at 5 to 10 mg/kg, iv relative to control; format: functional, Canis lupus familiaris; conditions: dose mg/kg 5-10; outline: as §4
Canis familiaris [15] = assay: Cardiotoxicity in spontaneously respiring dog assessed as time of increase in heart rate at 5 to 10 mg/kg, iv relative to control; format: toxicity, organism-based, Canis lupus familiaris; set-up: dose 5-10 mg/kg, route intravenous; conditions: in vivo; outline: as §5
Canis familiaris [16] = assay: Bronchodilator activity in dog assessed as degree of inhibition of carbachol or histamine-induced bronchoconstriction at 5 to 10 mg/kg, iv relative to control; format: functional, Canis lupus familiaris; conditions: dose mg/kg 5-10; outline: as §3
Canis familiaris [17] = assay: Cardiotoxicity in spontaneously respiring dog assessed as time of increase in heart rate at 50 to 100 mg/kg, iv relative to control; format: toxicity, organism-based, Canis lupus familiaris; set-up: dose 50-100 mg/kg, route intravenous; conditions: in vivo
Outline: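 Anesthetized, spontaneously respiring dogs. Heart rate monitored by lead II EKG, with blood pressure taken from the right femoral artery by pressure transducer and recorded on a polygraph. Drug stocks made fresh in distilled water, diluted in physiological saline and kept on ice. Dosing was iv, id or it as listed. The duration of the heart-rate increase was recorded in h, with more than 4 dogs per dose.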

Canis familiaris [18] = assay: Bronchodilator activity in dog assessed as time of inhibition of carbachol or histamine-induced bronchoconstriction at 50 to 100 mg/kg, iv relative to control; format: functional, Canis lupus familiaris; conditions: dose mg/kg 50-100; outline: as §4
Canis familiaris [19] = assay: Cardiotoxicity in spontaneously respiring dog assessed as degree of increase in heart rate at 50 to 100 mg/kg, iv relative to control; format: toxicity, organism-based, Canis lupus familiaris; set-up: dose 50-100 mg/kg, route intravenous; conditions: in vivo; outline: as §5
Canis familiaris [20] = assay: Bronchodilator activity in dog assessed as degree of inhibition of carbachol or histamine-induced bronchoconstriction at 50 to 100 mg/kg, iv relative to control; format: functional, Canis lupus familiaris; conditions: dose mg/kg 50-100; outline: as §3
Canis familiaris [21] = assay: Cardiotoxicity in spontaneously respiring dog assessed as time of increase in heart rate at 400 to 800 mg/kg, it relative to control; format: toxicity, organism-based, Canis lupus familiaris; set-up: dose 400-800 mg/kg, route endotracheal; conditions: in vivo, inhaled_or_intranasal; outline: as §5
Canis familiaris [22] = assay: Bronchodilator activity in dog assessed as time of inhibition of carbachol or histamine-induced bronchoconstriction at 400 to 800 mg/kg, it relative to control; format: functional, Canis lupus familiaris; conditions: dose mg/kg 400-800; route endotracheal
Outline: (§6)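 Dog airway model: anesthetized, cannulated via a nonbreathing valve, with airway pressure changes recorded after iv carbachol (2–4 μg/kg) or histamine diphosphate (20–50 μg/kg) challenge, each agonist in different animals. Compounds were given iv, intraduodenally or intratracheally from fresh aqueous stocks diluted in saline. Duration (h) of inhibition of induced bronchoconstriction was followed, and the two agonist datasets were pooled.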

Canis familiaris [23] = assay: Bronchodilator activity in dog assessed as degree of inhibition of carbachol or histamine-induced bronchoconstriction at 400 to 800 mg/kg, it relative to control; format: functional, Canis lupus familiaris; conditions: dose mg/kg 400-800; route endotracheal; outline: as §3
Canis familiaris [24] = assay: Cardiotoxicity in spontaneously respiring dog assessed as degree of increase in heart rate at 400 to 800 mg/kg, it relative to control; format: toxicity, organism-based, Canis lupus familiaris; set-up: dose 400-800 mg/kg, route endotracheal; conditions: in vivo, inhaled_or_intranasal; outline: as §5
Canis familiaris [25] = assay: Bronchodilator activity in dog assessed as degree of inhibition of carbachol or histamine-induced bronchoconstriction at 200 to 400 mg/kg, id relative to control; format: functional, Canis lupus familiaris; conditions: dose mg/kg 200-400; route intraduodenal; outline: as §3
Canis familiaris [26] = assay: Bronchodilator activity in dog assessed as time of inhibition of carbachol or histamine-induced bronchoconstriction at 380 mg/kg, it relative to control; format: functional, Canis lupus familiaris; conditions: route endotracheal; outline: as §6
Canis familiaris [27] = assay: Cardiotoxicity in spontaneously respiring dog assessed as time of increase in heart rate at 4 to 8 mg/kg, iv relative to control; format: toxicity, organism-based, Canis lupus familiaris; set-up: dose 4-8 mg/kg, route intravenous; conditions: in vivo; outline: as §5
Canis familiaris [28] = assay: Bronchodilator activity in dog assessed as degree of inhibition of carbachol or histamine-induced bronchoconstriction at 380 mg/kg, it relative to control; format: functional; conditions: Canis lupus familiaris, route endotracheal; outline: as §3
Canis familiaris [29] = assay: Bronchodilator activity in dog assessed as time of inhibition of carbachol or histamine-induced bronchoconstriction at 200 to 400 mg/kg, id relative to control; format: functional, Canis lupus familiaris; conditions: dose mg/kg 200-400; route intraduodenal; outline: as §6
Canis familiaris [30] = assay: Bronchodilator activity in dog assessed as time of inhibition of carbachol or histamine-induced bronchoconstriction at 4 to 8 mg/kg, iv relative to control; format: functional, Canis lupus familiaris; conditions: dose mg/kg 4-8; outline: as §6
Canis familiaris [31] = assay: Cardiotoxicity in spontaneously respiring dog assessed as degree of increase in heart rate at 4 to 8 mg/kg, iv relative to control; format: toxicity, organism-based, Canis lupus familiaris; set-up: dose 4-8 mg/kg, route intravenous; conditions: in vivo; outline: as §5
Canis familiaris [32] = assay: Bronchodilator activity in dog assessed as degree of inhibition of carbachol or histamine-induced bronchoconstriction at 4 to 8 mg/kg, iv relative to control; format: functional, Canis lupus familiaris; conditions: dose mg/kg 4-8; outline: as §3

## CC(C)(C)NC[C@H](O)c1ccc(OC(=O)C(C)(C)C)c(O)c1.CS(=O)(=O)O
Canis familiaris [1]
  Activity: 40%
Canis familiaris [2]
  Time: <2 h
Canis familiaris [3]
  Time: < 0.5 h
Canis familiaris [4]
  inhibition (INH): 45%

## CC(C)CC(=O)Oc1ccc([C@@H](O)CNC(C)(C)C)cc1O.CS(=O)(=O)O
Canis familiaris [5]
  Activity: 40%
Canis familiaris [6]
  Time: <2 h
Canis familiaris [7]
  Time: < 1 h
Canis familiaris [8]
  inhibition (INH): 45%

## CC(C)(C)CC(=O)Oc1ccc([C@@H](O)CNC(C)(C)C)cc1O.CS(=O)(=O)O
Canis familiaris [9]
  inhibition in vivo at 5 mg/kg: 45%
Canis familiaris [10]
  Time: >3 h

## CS(=O)(=O)O.Cc1ccc(C(=O)Oc2ccc([C@@H](O)CNC(C)(C)C)cc2O)cc1
Canis familiaris [11]
  Activity: 40 beats/min
Canis familiaris [12]
  inhibition (INH): 45%
Canis familiaris [13]
  Time: <2 h
Canis familiaris [14]
  Time: >3 h
Canis familiaris [15]
  Time: < 0.5 h
Canis familiaris [16]
  inhibition (INH): 45%

## CS(=O)(=O)O.Cc1cccc(C(=O)Oc2ccc([C@@H](O)CNC(C)(C)C)cc2O)c1
Canis familiaris [17]
  Time: < 0.5 h
Canis familiaris [12]
  inhibition (INH): >70%
Canis familiaris [18]
  Time: <2 h
Canis familiaris [19]
  Activity: 40 beats/min
Canis familiaris [13]
  Time: <2 h
Canis familiaris [20]
  inhibition (INH): >70%

## COc1ccc(C(=O)Oc2ccc([C@@H](O)CNC(C)(C)C)cc2O)cc1.Cl
Canis familiaris [21]
  Time: < 0.5 h
Canis familiaris [22]
  Time: <2 h
Canis familiaris [23]
  inhibition (INH): 45%
Canis familiaris [24]
  Activity: 20%

## CCCC(=O)Oc1ccc([C@@H](O)CNC(C)(C)C)cc1OC(=O)CCC.Cl
Canis familiaris [25]
  inhibition (INH): >70%
Canis familiaris [26]
  Time: <2 h
Canis familiaris [27]
  Time: < 1 h
Canis familiaris [28]
  inhibition in vivo at 380 mg/kg: > 70%
Canis familiaris [29]
  Time: >3 h
Canis familiaris [30]
  Time: <2 h
Canis familiaris [31]
  Activity: 20 beats/min
Canis familiaris [32]
  inhibition (INH): >70%

Source: ChEMBL document CHEMBL3272249, “Esters of N-tert-butylarterenol. Long-acting new bronchodilators with reduced cardiac effects” (J Med Chem, 1976)
